Bioassay records as filed in PubChem BioAssay.
HSF-1 act – increases HSF-1 driven luciferase reporter signal | AID 504408 | 300,000 tested, 1.7% active | activation, % at 9 µM | NIH3T3-HGL HSF-1 luciferase reporter, MG132, 8 h; 100% = twice DMSO control signal;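 active means mean replicate activation of at least 50% with a set share of replicates each reaching 50%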;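 further: 0% = median of the neutral control wells and 100% = twice that signal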
HSF1 inhib – HSF1 inhibition; NIH3T3-HGL HSE-luciferase, MG132-induced, luminescence 8 h; hits give low values; activity change, negative = inhibition, % at 7.5 µM (by protocol); 300,000 tested, 0.77% active; AID 2098;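 active means more than half of replicate wells show activity change below -50%, luminescence cut by over half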;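 further: luciferase reports HSF-1 transcriptional activity via heat shock element; 0% = median of DMSO wells and -100% = zero luminescence signal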
HCV core dimer – blocks dimerization of HCV core protein; TR-FRET GST/Flag-core106 dimerization, 1536-well; inhibition, % at 5 µM; 300,000 tested, 0.33% active;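 active means inhibition above the mean of all tested compounds plus 3 SD, set per screening campaign, cut at about 45% in these data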
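Test system: GST/Flag-tagged HCV core106 proteins; Medium: KF-containing HEPES buffer, pH 7.45, DTT, CHAPS, BSA; Times: compound-protein-antibody incubation 4 h at 22.5 °C; Detection: TR-FRET 671 and 617 nm emission; Benchmarks: wells lacking GST-core106 and wells with excess unlabelled core106.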
AI-2 QS modul – modulates the Vibrio harveyi AI-2 quorum sensing system. Vibrio harveyi JMH597 AI-2 luminescence/OD600 ratio, 9 h; hits give low values; strain lacks LuxN and CqsS sensors; 0 = neutral-control median. activity change, % at 7.5 µM. 300,000 tested, 0.4% active; in the data active means activity change below about -75%, passing the limit was not always enough;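 further: luminescence divided by OD600 gain over 9 h not by final OD600 alone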
ALR H2O2 inh – human ALR oxidase inhibition via reduced H2O2 | purified ALR, DTT oxidation, H2O2 HRP-luminol luminescence | inhibition, % (concentration not given with the values) | 290,000 tested, 3.8% active;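 active means mean replicate inhibition above about 79%, with every replicate also reaching it, limit read from the data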
Target sequence (P55789 whole entry, looked up): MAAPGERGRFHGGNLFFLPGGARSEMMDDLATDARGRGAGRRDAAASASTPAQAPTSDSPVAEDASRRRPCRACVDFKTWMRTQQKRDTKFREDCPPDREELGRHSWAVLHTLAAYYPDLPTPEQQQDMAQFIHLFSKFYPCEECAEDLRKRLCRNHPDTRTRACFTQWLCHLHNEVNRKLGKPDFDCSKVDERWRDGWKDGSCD
PHOSPHO1 block – inhibitors of human PHOSPHO1 phosphatase; AID 1565; inhibition, % at 13.3 µM; Q8TCT1; 290,000 tested, 1.1% active; recombinant PHOSPHO1, absorbance phosphatase assay; in the data active means inhibition above about 60%
Target sequence (Q8TCT1 whole entry, looked up): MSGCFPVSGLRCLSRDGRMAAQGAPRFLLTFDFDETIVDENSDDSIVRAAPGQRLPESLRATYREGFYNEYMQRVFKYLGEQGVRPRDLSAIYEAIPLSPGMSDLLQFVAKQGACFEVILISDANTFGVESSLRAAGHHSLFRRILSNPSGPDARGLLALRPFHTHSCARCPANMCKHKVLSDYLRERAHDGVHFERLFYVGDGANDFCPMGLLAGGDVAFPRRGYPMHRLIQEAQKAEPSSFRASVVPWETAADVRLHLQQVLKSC
Active calls of the source: *; ? = inconclusive; nt = no result shown. Most compounds without a hit are left out; they make up all but 6.8% or so of the library.

SMILES	HSF-1 act	HSF1 inhib	HCV core dimer	AI-2 QS modul	ALR H2O2 inh	PHOSPHO1 block
COc1ccc(NS(=O)(=O)c2cccc3ccccc23)cc1	12	2	-2	8	0	nt
Cc1noc(C)c1CSCC(=O)Nc1ccc(OC(F)F)c(Cl)c1	-1	-3	-3	17	74	nt
CN=C(c1ccc(C)cc1)n1c(=S)nc(-c2ccc(C)cc2)n(C)c1=S	36	25	8	32	-19	-42
Cc1ccc(OCCOC(=O)CN2C(=O)NC3(CCCC3)C2=O)cc1	8	0	-4	9	0	nt
COc1cc(/C=C(\C#N)C(=O)Nc2cccc(C(=O)O)c2)ccc1OCc1ccc(F)cc1	77*	51	14	26	7	16
Cc1ccc(/C=N/Nc2ccc3ccccc3n2)o1	nt	nt	-15	6	99*	19
COc1ccc(CCNC(=O)[C@@H](NC(=O)c2ccccc2F)C(C)C)cc1OC	2	1	4	13	14	6
N#Cc1cc([N+](=O)[O-])ccc1NC(=O)COC(=O)CC1CCCC1	5	-4	7	8	4	30
CCOC(=O)C1CN(S(=O)(=O)c2cccs2)c2ccc(CC(=O)OC)cc2O1 (configuration not stated)	-8	-9	9	20	-2	38
Cc1ccc2c(c1)c1c(n2CC(O)CNC2CCCC2)CCCC1 (configuration not stated)	18	-1	-7	35	89*	23
S=C(NCCNC(=S)Nc1ccccc1Cl)Nc1ccccc1Cl	-8	5	-3	21	1	20
COc1cccc(C2c3[nH]c4ccccc4c3C[C@H]3C(=O)N(C4CC4)CC(=O)N23)c1 (some centres not stated)	4	1	0	9	3	nt
CCNC(=O)NC(=O)C(C)Sc1ccc2c(c1)OCCO2 (configuration not stated)	nt	nt	3	nt	98*	2
COc1ccc(NC2CCCN(C(=O)Cn3ccc(C)n3)C2)cc1OC (configuration not stated)	-1	-2	-17	16	99*	43
N=c1c2c3c(sc2ncn1Cc1ccco1)CCCCC3	8	1	2	11	92*	7
CN(C)S(=O)(=O)c1ccc(C(=O)OCC2CC2(Cl)Cl)cc1 (configuration not stated)	21	-4	0	-77*	7	23
COc1cc(-n2c(-c3ccccc3)n[nH]c2=S)c(OC)cc1Cl	3	0	4	4	79*	-35
O=c1nc(N/N=C/c2ccccn2)cn[nH]1	-3	-2	-7	-88*	nt	20
Cn1nnnc1Sc1ncnc2scc(-c3ccc(Br)cc3)c12	nt	nt	nt	nt	2	nt
CCN(CC)C(=O)c1[nH]cnc1C(=O)N[C@@H](Cc1ccccc1)C(=O)OC(C)(C)C	-5	-6	6	6	nt	-30
Cc1cccc(N=C2NN=C(c3ccc4c(c3)OCCO4)CS2)c1	-55	?	2	11	8	53
O=C(c1cccc(C(F)(F)F)c1)C1CCCN(C(=O)c2cc(C3CC3)[nH]n2)C1 (configuration not stated)	1	3	5	14	86*	-3
CCOc1cc(/C=N/n2c(C)nnc2C)ccc1O	31	10	-7	39	94*	-1
Cc1ccc(NC(=O)CSCC(=O)Nc2ccc(N3CCOCC3)c(Cl)c2)cc1	-1	10	-6	39	98*	8
Cc1cccc(NC(=O)CCS(=O)(=O)c2cc3c(cc2Cl)NC(=O)CO3)c1	-1	4	2	0	0	38
SMILES	HSF-1 act	HSF1 inhib	HCV core dimer	AI-2 QS modul	ALR H2O2 inh	PHOSPHO1 block
COc1ccc(S(=O)(=O)N2CC(O)C[C@H]2C(=O)OCC(=O)N2CCCCCC2)cc1 (some centres not stated)	-1	-3	-1	5	-3	28
COc1ccc(OCC(=O)N/N=C/c2ccc(N(C)C)cc2)cc1	-11	-1	-1	7	98*	-23
CCN(CC(=O)Nc1cccc(C#N)c1)CC(=O)Nc1cccc(OC)c1	0	-5	0	11	0	63*
O=C(CN1CC[n+]2c(-c3cccs3)csc21)c1ccc(-c2ccccc2)cc1	0	6	7	35	51	-1
CC1(C)CC(=O)C(C(C2=C(O)CC(C)(C)CC2=O)c2cccs2)C(=O)C1 (configuration not stated)	-10	-4	-11	13	nt	18
Cc1ccc(NC(=O)c2ccc(CNc3c(N4CCC(C)CC4)c(=O)c3=O)cc2)cc1	5	6	1	33	nt	22
O=C(Nc1ccccc1)C1=C(O)CC(c2ccoc2)CC1=Nc1ccccc1 (configuration not stated)	86*	68	18	17	nt	6
Cc1c(/C=N/NC(=O)c2ccc(Br)o2)cnn1C	61*	21	-1	23	20	-36
CCN(CC)CCC(=O)N1c2ccccc2Sc2ccc(Cl)cc21	3	6	3	23	64	nt
Oc1c(Br)cc(C2N=C(c3ccccc3)NO2)cc1Br (configuration not stated)	8	0	-3	41	19	-1
C=CCn1c(SCC(=O)O)nnc1-c1cccc(Cl)c1	-9	-3	-3	16	1	-10
CCOc1ccc(N2CC(C(=O)Nc3ccccc3N3CCCC3)CC2=O)cc1 (configuration not stated)	-5	0	1	18	94*	-32
O=[N+]([O-])c1ccc(OCCCCN2CCc3ccccc3C2)cc1	-10	-14	-4	49	-6	36
COc1ccc([N+](=O)[O-])cc1NC(=O)CSc1nccc(C)n1	35	9	51*	32	nt	10
Cc1cccc(/C=N/Nc2ccc3ccccc3n2)c1	0	2	3	7	nt	-34
COc1cccc(-c2nc(CS(=O)(=O)CC(=O)N3CCN(C4CCCCC4)CC3)c(C)o2)c1	0	0	-14	16	99*	18
Cc1[nH]nc2c1C(c1cc(Br)cs1)C(C#N)=C(N)O2 (configuration not stated)	70*	65	-2	-4	12	-8
CC(=O)Nc1cccc(NC(=O)COc2ccc3c(c2)OCO3)c1	56*	26	5	nt	7	27
Cc1ccccc1-n1c(SCC(=O)N2CCN(c3ccccc3)CC2)nnc1-c1ccncc1	-11	-7	-4	6	-18	66*
CCOc1ccc(N2CC(C(=O)Nc3c(C)n(C)n(-c4ccccc4)c3=O)CC2=O)cc1 (configuration not stated)	-12	-4	-3	10	-3	10
Cc1ncc([N+](=O)[O-])n1CC(=O)Nc1ccc(F)cc1	-78	-74*	4	21	-4	29
